SMILES strings stand for the structures. Active and inactive are the calls of the source. The calls are words filed in the database; no cut-off is given here. A value given as a limit tells only on which side of the number the result lay.

Data set [1] addresses T1, D-amino-acid oxidase (Homo sapiens, UniProt P14920). Put plainly: Competitive inhibition of human recombinant DAAO by Michaelis-Menten plot analysis in presence of D-serine.
In data set [2] the target is T1, D-amino-acid oxidase. Put plainly: Competitive inhibition of human recombinant DAAO after 1 hr by coupled enzyme assay in presence of D-serine.
Data set [3] concerns the target T1, D-amino-acid oxidase. The data set can be described thus: Binding affinity to human recombinant DAAO by stopped flow spectrophotometric analysis in presence of FAD.
Data set [4] addresses T1, D-amino-acid oxidase.
Data set [5] deals with T1, D-amino-acid oxidase. Put plainly: Binding affinity to human recombinant DAAO at 492 nm spectral modification by spectrophotometric analysis in presence of FAD. In short, it runs like this:
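Purified human recombinant DAAO, E. coli-expressed and purified on a nickel column then size exclusion, was titrated in the oxidized (holoenzyme) state with rising inhibitor concentrations up to saturation, without substrate turnover. Ligand-induced changes in the FAD visible absorption spectrum were followed. Kd with SE came from nonlinear regression of saturation curves of absorbance change against inhibitor concentration.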

Data set [6] addresses T2, D-amino-acid oxidase (Sus scrofa, UniProt P00371). The data set can be described thus: Competitive inhibition of pig kidney DAAO in presence of D-alanine.
Data set [7] has as its system Rattus norvegicus. Put plainly: Inhibition of DAAO in ip dosed Sprague-Dawley rat assessed as cerebellum concentration of compound required for 50% accumulation of D-serine after 6 hrs by LC/MS/MS analysis. Format: functional, organism-based. The gist of the method:
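Rats received different ip doses. Cerebellum D-serine and inhibitor concentrations were measured 6 h later. EC50 was the inhibitor concentration at half-maximal D-serine increase, from a sigmoidal dose–response fit.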

The target in data set [8] is T1, D-amino-acid oxidase. The data set can be described thus: Binding affinity to human recombinant DAAO at 395 nm spectral modification by spectrophotometric analysis in presence of FAD. The gist of the method:
(§1)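 Oxidized holoenzyme of purified human recombinant DAAO, titrated with increasing inhibitor in the absence of substrate. Ligand-induced changes in the FAD visible absorption spectrum were read at fixed wavelengths. Kd and SE came from nonlinear regression of saturation of the absorbance change.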

In data set [9] the test system is Mus musculus. The data set can be described thus: Inhibition of DAAO in C57BL/6 mouse assessed as increase in rate of D-serine accumulation in cerebellum at 125 mg/kg, ip by LC/MS/MS analysis. The data set is classed as functional, organism-based. More on the design: dose 125 mg/kg. The gist of the method:
(§2)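 Male C57BL/6 mice (20–30 g) were dosed ip in 50 mM phosphate buffer at 5 mL/kg, with controls given vehicle only. Regimens were 12 mg/kg once or repeated at 2, 4 and 6 h, 30 mg/kg, or 125 mg/kg. Mice were killed at set times. Cerebellar inhibitor and D-serine were measured in the same samples, D-serine by chiral LC/MS/MS. Initial rate was the slope over 0–2 h.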

Data set [10] deals with T1, D-amino-acid oxidase. The data set can be described thus: Binding affinity to human recombinant DAAO at 444 nm spectral modification by spectrophotometric analysis in presence of FAD. The gist of the method:
as §1

Data set [11] addresses T1, D-amino-acid oxidase. Put plainly: Binding affinity to human recombinant DAAO at 362 nm spectral modification by spectrophotometric analysis in presence of FAD. The gist of the method:
as §1

Data set [12] has as its target T1, D-amino-acid oxidase. Put plainly: Binding affinity to human recombinant DAAO at 498 nm spectral modification by spectrophotometric analysis in presence of FAD. In short, it runs like this:
as §1

Data set [13] in a line: Drug uptake in C57BL/6 mouse cerebellum at 125 mg/kg, ip after 3 hrs by LC/MS/MS analysis. Format: ADME, organism-based. More on the design: dose 125 mg/kg, route intraperitoneal. As to conditions: read-out: Drug uptake. The gist of the method:
as §2

Data set [14] addresses T1, D-amino-acid oxidase. The data set can be described thus: Binding affinity to human recombinant DAAO at 600 nm spectral modification by spectrophotometric analysis in presence of FAD. The gist of the method: (§3)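 Purified human recombinant DAAO holoenzyme (His-tagged construct expressed in E. coli, purified by nickel column and size exclusion) was titrated in its oxidized state with increasing inhibitor concentrations, without substrate turnover. Ligand-induced changes in the FAD visible absorption spectrum were read at the stated wavelength. Kd and SE came from nonlinear regression of absorbance-change saturation curves. Changes above 500 nm indicate a charge-transfer complex.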

Data set [15] has as its target T1, D-amino-acid oxidase. Put plainly: Binding affinity to human recombinant DAAO at 440 nm spectral modification by spectrophotometric analysis in presence of FAD. The gist of the method:
as §3

Data set [16] concerns Rattus norvegicus. Put plainly: Metabolic stability in Sprague-Dawley rat at 3 to 10 mg/kg, po/10 mg/kg, ip by LC/MS/MS analysis. Format: ADME, organism-based. Details: dose 3-10 mg/kg, route intraperitoneal. The note with it: in vivo.
The nature of data set [17]: Drug uptake in C57BL/6 mouse cerebellum at 12 mg/kg, ip after 2 hrs by LC/MS/MS analysis. Format: ADME, organism-based. Details: dose 12 mg/kg, route intraperitoneal. The note with it: read-out: Drug uptake. The gist of the method:
as §2

For data set [18], the target named is T1, D-amino-acid oxidase. Put plainly: Inhibition of DAAO (unknown origin).
Data set [19] can be described thus: Drug uptake in C57BL/6 mouse cerebellum at 12 mg/kg, ip administered every 2 hrs by LC/MS/MS analysis. The note with it: read-out: Drug uptake. Format: ADME, organism-based. Details: dose 12 mg/kg, route intraperitoneal. In short, it runs like this:
as §2

Data set [20] is filed under the species Mus musculus. As to conditions: C57BL/6, Cerebellum, 12 mg/kg.
Data set [21] addresses T1, D-amino-acid oxidase. Put plainly: Binding affinity to human recombinant DAAO at 490 nm spectral modification by spectrophotometric analysis in presence of FAD.
In data set [22] the target is T1, D-amino-acid oxidase. Put plainly: Binding affinity to human recombinant DAAO at 520 nm spectral modification by spectrophotometric analysis in presence of FAD.
Data set [23] can be described thus: Drug uptake in C57BL/6 mouse cerebellum at 30 mg/kg, ip after 6 hrs by LC/MS/MS analysis. The data set is classed as ADME, organism-based. More on the design: dose 30 mg/kg, route intraperitoneal. As to conditions: read-out: Drug uptake. In short, it runs like this: as §2
Data set [24] has as its target T2, D-amino-acid oxidase. Put plainly: Binding affinity to pig kidney DAAO using D-alanine as substrate.
For data set [25], the target named is T1, D-amino-acid oxidase. Put plainly: Binding affinity to human recombinant DAAO at 443 nm spectral modification by spectrophotometric analysis in presence of FAD. The gist of the method: as §3
The target of data set [26] is T1, D-amino-acid oxidase. Put plainly: Binding affinity to human recombinant DAAO at 496 nm spectral modification by spectrophotometric analysis in presence of FAD. The gist of the method: as §3

T1 sequence (P14920 whole entry): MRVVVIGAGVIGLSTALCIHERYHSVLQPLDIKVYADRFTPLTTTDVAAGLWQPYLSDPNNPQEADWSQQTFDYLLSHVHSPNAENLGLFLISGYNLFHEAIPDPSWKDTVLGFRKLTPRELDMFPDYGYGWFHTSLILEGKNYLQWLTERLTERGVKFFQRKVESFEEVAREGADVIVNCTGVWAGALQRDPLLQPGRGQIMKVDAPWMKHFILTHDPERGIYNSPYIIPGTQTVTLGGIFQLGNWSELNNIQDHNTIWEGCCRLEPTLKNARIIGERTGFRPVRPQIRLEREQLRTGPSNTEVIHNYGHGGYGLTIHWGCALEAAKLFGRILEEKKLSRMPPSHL
T2 sequence (P00371 whole entry): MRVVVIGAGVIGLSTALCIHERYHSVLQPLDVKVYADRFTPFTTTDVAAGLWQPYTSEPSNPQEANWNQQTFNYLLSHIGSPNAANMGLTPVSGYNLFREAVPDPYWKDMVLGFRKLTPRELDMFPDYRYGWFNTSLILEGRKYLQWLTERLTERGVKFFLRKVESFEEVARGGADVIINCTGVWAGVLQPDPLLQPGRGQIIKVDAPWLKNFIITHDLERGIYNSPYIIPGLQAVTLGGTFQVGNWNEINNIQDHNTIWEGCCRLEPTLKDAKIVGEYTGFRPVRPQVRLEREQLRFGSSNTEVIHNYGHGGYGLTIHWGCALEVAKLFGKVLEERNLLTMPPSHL

As a reminder, the Ki is the equilibrium dissociation constant of an inhibitor or competing ligand from its target. By IC50 is commonly meant the concentration that gives 50% inhibition. A word on the Kd: it is the concentration at which binding is half-saturated. For the compound `O=C(O)c1ccccc1` [BENZOIC ACID], at D-amino-acid oxidase [1], the Ki is 2000 nM. Moreover, the IC50 on D-amino-acid oxidase [2] is 2090 nM. The Kd was 2300 nM at D-amino-acid oxidase [3], 9000 nM on D-amino-acid oxidase [4] and 2200 nM at D-amino-acid oxidase [5].

`O=C(O)c1cc2ccccc2[nH]1` [INDOLE-2-CARBOXYLIC ACID]: at D-amino-acid oxidase [6], the Ki was 3400 nM.

A word on the EC50: it is the concentration at which the effect is half-maximal. Consider `Oc1noc2cc(Cl)c(Cl)cc12`, for which, in the data set on Rattus norvegicus [7], the EC50 stood at 1500 nM. Also, the Kd was found to be 4000 nM on D-amino-acid oxidase [8]; 4200 nM on D-amino-acid oxidase [10]; 1900 nM at D-amino-acid oxidase [3]; 3600 nM on D-amino-acid oxidase [11]; 4200 nM on D-amino-acid oxidase [12]. Besides, the inhibition result in the data set on Mus musculus [9] is “Active”. Moreover, on D-amino-acid oxidase [1], the Ki was found to be 1.7 nM. Further, the IC50 at D-amino-acid oxidase [2] was 3.09 nM. In addition, in data set [13], the concentration at 3 h is less than 1000 nM.

Turning to `O=C(O)c1cc2occ(CCc3ccccc3)c2[nH]1`, the Ki on D-amino-acid oxidase [1] was 190 nM. Further, the IC50 on D-amino-acid oxidase [2] was 219 nM. Further, the Kd stood at 6000 nM on D-amino-acid oxidase [3], 3200 nM on D-amino-acid oxidase [14], 4800 nM on D-amino-acid oxidase [15] and 3700 nM at D-amino-acid oxidase [5].

For `O=C(O)c1cc2sccc2[nH]1`, in the data set on Rattus norvegicus [7], the EC50 was determined as 500 nM. The Ki at D-amino-acid oxidase [1] stood at 3.5 nM. Further, in the data set with Rattus norvegicus [16], the Stability result is recorded as “Unstable”. Also, the half-maximal inhibitory concentration (IC50) on D-amino-acid oxidase [2] and at D-amino-acid oxidase [18] was 5.37 nM in each case. Also, the concentration at 2 h in [17] is less than 1000 nM; in data set [19] it was greater than 1000 nM. The Kd at D-amino-acid oxidase [3] was found to be 7000 nM; on D-amino-acid oxidase [21], 130 nM; on D-amino-acid oxidase [22] it was 2500 nM. For the same compound, the inhibition result in the data set listed under Mus musculus [20] was “Active”.

Turning to `O=C(O)c1cc(CCc2ccc(Cl)cc2)c[nH]1`, the concentration at 6 h in [23] is greater than 1000 nM.

Compound `O=C(O)c1ccc[nH]1` displayed a Kd on D-amino-acid oxidase [24] of 26000 nM.

As for `O=c1oc2ccccc2cc1O` [3-HYDROXYCOUMARIN], the results for the Kd on D-amino-acid oxidase [25], on D-amino-acid oxidase [3] and at D-amino-acid oxidase [26] were 4000 nM, 6300 nM and 5600 nM, respectively. In addition, the Ki at D-amino-acid oxidase [1] came out at 13 nM. Moreover, the IC50 on D-amino-acid oxidase [2] was 34.7 nM.

The values are drawn from ChEMBL document CHEMBL2375208, “Structural, kinetic, and pharmacodynamic mechanisms of D-amino acid oxidase inhibition by small molecules” (J Med Chem, 2013).
